Here are results for 22 compounds from ChEMBL document CHEMBL1139341 (J Med Chem, 2009).

The target in experiment [1] is Somatostatin receptor type 3 (Homo sapiens, UniProt P32745). The experiment can be described thus: Displacement of [125I]-[Leu8, DTrp22, Tyr25]-somatostatin-28 from human recombinant sst3 receptor expressed in chinese hamster CCL39 cells. The format is cell-based. Put shortly: (§1)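 Competitive displacement on membrane pellet sections from cells expressing each human sst subtype. The radioligand was [¹²⁵I]-[Leu⁸,D-Trp²²,Tyr²⁵]-somatostatin-28 at 15000 cpm/100 µL. Unlabeled compounds were tested from 0.1 to 1,000 nmol/L, with somatostatin-28 run in parallel over the same range. IC₅₀ was calculated from displacement.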
Sequence of Somatostatin receptor type 3 (P32745 whole entry): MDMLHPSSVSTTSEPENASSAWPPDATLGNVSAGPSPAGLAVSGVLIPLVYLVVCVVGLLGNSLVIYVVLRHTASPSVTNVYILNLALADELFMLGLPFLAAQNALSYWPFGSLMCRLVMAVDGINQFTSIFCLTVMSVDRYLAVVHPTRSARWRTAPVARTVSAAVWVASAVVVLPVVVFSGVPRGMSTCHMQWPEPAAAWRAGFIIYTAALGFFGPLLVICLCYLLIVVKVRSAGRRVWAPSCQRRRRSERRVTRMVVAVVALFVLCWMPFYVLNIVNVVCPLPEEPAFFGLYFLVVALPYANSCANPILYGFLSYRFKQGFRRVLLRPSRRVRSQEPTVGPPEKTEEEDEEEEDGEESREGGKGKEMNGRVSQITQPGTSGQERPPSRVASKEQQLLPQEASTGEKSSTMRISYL

In experiment [2] the target is Somatostatin receptor type 4 (Homo sapiens, UniProt P31391). Briefly: Displacement of [125I]-[Leu8, DTrp22, Tyr25]-somatostatin-28 from human recombinant sst4 receptor expressed in chinese hamster CCL39 cells. The format is cell-based. Put shortly: as §1
Sequence of Somatostatin receptor type 4 (P31391 whole entry): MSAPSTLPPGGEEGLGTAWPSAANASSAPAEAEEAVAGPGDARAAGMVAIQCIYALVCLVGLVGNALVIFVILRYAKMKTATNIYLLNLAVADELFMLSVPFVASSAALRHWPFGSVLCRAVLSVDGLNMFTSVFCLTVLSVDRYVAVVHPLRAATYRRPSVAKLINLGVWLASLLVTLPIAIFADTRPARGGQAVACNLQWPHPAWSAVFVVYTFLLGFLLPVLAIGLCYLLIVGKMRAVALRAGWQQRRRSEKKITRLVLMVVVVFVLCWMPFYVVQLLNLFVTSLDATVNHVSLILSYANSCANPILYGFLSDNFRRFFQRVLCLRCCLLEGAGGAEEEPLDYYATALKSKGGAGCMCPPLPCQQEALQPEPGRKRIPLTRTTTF
Experiment [3] addresses Somatostatin receptor type 2 (Homo sapiens, UniProt P30874). Briefly: Displacement of [125I]-[Leu8, DTrp22, Tyr25]-somatostatin-28 from human recombinant sst2 receptor expressed in chinese hamster CCL39 cells. Format: cell-based. In short, it runs like this: as §1
In experiment [4] the target is Somatostatin receptor type 1 (Homo sapiens, UniProt P30872). The experiment can be described thus: Displacement of [125I]-[Leu8, DTrp22, Tyr25]-somatostatin-28 from human recombinant sst1 receptor expressed in chinese hamster CCL39 cells. The format is cell-based. Put shortly: as §1
Sequence of Somatostatin receptor type 1 (P30872 whole entry): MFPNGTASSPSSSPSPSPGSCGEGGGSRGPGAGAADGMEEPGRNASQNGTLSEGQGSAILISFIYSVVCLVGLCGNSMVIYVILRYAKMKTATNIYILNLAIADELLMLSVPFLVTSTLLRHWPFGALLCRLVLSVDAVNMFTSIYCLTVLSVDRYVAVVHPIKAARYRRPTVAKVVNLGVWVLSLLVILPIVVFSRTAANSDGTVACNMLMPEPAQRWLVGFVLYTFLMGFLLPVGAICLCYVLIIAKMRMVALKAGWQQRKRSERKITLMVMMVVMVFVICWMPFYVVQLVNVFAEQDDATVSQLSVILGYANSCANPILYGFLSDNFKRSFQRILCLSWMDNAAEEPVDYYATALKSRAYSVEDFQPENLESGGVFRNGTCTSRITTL
Experiment [5] deals with T1, Somatostatin receptor type 5 (Homo sapiens, UniProt P35346). Briefly: Displacement of [125I]-[Leu8, DTrp22, Tyr25]-somatostatin-28 from human recombinant sst5 receptor expressed in chinese hamster CCL39 cells. The format is cell-based. In short, it runs like this:
as §1

The species named for experiment [6] is Homo sapiens. The experiment can be described thus: Selectivity for human recombinant sst5 receptor over human recombinant sst4 receptor.
In experiment [7] the target is T1, Somatostatin receptor type 5. Briefly: Agonist activity at human recombinant sst5 receptor expressed in chinese hamster CCL39 cells assessed stimulation of [35S]GTP-gamma-S-binding. The format is functional, cell-based. Put shortly: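 CCL-sst₅ cells grown in DMEM/Ham's F-12 (1:1) with 10% FBS, penicillin/streptomycin and 400 µg/mL G418 at 37 °C, 5% CO₂. Binding was run on 20 µm cryostat sections of membrane pellets. Sections were preincubated 10 min at room temperature in Tris-HCl buffer (pH 8.2) with BSA, bacitracin and MgCl₂. They then went 30 min in the same buffer plus 50 µM GDP.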

pIC50: −log10 of the molar value. Active and inactive are the calls of the source. No cut-off for these calls is given here. Starred links: 1 amine or outer side, 2 acyl side, 3 side chain; linkers in the order of their positions; H or OH if unused. Positions of bridges follow the written chain, without caps; N, C: chain ends. Non-standard residues stand in square brackets, D forms with d. Residues, ends and D or L forms follow the SMILES beside them. Phe(Nα-(CH2)3CO) = O=C([C@H](Cc1ccccc1)N(CCCC(=O)[*:3])[*:1])[*:2]; N(2-aminoethyl)Phe = O=C([C@H](Cc1ccccc1)N(CCN[*:3])[*:1])[*:2]

Sequence of Somatostatin receptor type 2 (P30874 whole entry): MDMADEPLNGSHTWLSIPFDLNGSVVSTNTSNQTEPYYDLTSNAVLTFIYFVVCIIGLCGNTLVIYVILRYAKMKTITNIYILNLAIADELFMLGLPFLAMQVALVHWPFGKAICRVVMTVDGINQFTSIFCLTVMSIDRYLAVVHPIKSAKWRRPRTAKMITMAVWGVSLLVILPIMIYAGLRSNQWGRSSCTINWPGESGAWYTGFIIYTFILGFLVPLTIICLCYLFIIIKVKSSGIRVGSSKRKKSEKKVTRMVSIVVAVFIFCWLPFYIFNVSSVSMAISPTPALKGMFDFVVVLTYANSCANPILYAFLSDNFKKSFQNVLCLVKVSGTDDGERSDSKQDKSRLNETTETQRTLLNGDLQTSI
T1 sequence (P35346 whole entry): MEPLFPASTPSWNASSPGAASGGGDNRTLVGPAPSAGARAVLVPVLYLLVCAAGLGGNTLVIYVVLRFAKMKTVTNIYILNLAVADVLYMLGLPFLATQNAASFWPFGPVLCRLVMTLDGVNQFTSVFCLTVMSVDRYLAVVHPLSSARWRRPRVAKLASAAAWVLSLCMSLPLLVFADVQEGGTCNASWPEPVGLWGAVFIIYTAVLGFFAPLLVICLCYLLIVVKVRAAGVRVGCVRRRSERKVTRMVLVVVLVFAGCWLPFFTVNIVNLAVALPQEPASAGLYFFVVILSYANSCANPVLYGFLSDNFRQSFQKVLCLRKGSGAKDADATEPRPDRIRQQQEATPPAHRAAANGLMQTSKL

Regarding `COC(=O)[C@H](CCCCN)N1Cc2[nH]c3ccccc3c2C[C@@H](NC(=O)Cc2ccccc2)C1=O`, the negative-log IC50 (pIC50) in experiment [1] was 6.40; in experiment [2] it was 8.62; in experiment [3], 6.54; in experiment [4] it was 6.02; in experiment [5] it was 7.89.
Consider `C[C@@H](O)[C@@H](CO)NC(=O)[C@@H]1C/C=C/C[C@H](NC(=O)[C@H](N)Cc2ccccc2)C(=O)N[C@@H](Cc2ccccc2)C(=O)N[C@H](Cc2c[nH]c3ccccc23)C(=O)N[C@@H](CCCCN)C(=O)N[C@@H](Cc2ccc(OCc3ccccc3)cc2)C(=O)N1`, for which the fold change (FC) in experiment [6] came out at 24. In addition, the pIC50 in experiment [5] is 7.92.
Turning to `NCCCC[C@@H](C(=O)NCc1ccccc1)N1Cc2[nH]c3ccccc3c2C[C@@H](NC(=O)N2CCC(n3c(=O)[nH]c4ccccc43)CC2)C1=O`, the pIC50 was 8.41 in experiment [1]; 8.36 in experiment [2]; 9.14 in experiment [3]; 7.12 in experiment [4]; 9.07 in experiment [5].
Regarding `C[C@H](N)COC(=O)[C@@H](CCCCN)NC(=O)Cc1c(-c2ccc3ccccc3c2)[nH]c2c1ccc1ccccc12`, the pIC50 in experiment [5] is 9.40.
For `CS(=O)(=O)N1CC2(CCN(C(=O)N[C@@H]3Cc4c([nH]c5ccccc45)CN([C@@H](CCCCN)C(=O)NCc4ccccc4)C3=O)CC2)c2ccccc21`, the pIC50 is 6.50 in experiment [1]; 8.68 in experiment [2]; 6.49 in experiment [3]; 6.08 in experiment [4]; 8.10 in experiment [5].
Taken in the same sequence, the figures for `NCCCC[C@@H](C(=O)NCc1ccccc1)N1Cc2[nH]c3ccccc3c2C[C@@H](NC(=O)c2ccc(-c3ccccc3)cc2)C1=O` were 7.27, 6.79, 7.92, under 6.00 and 7.80.
On to `C[C@H](NC(=O)[C@H](CCCCN)N1Cc2[nH]c3ccccc3c2C[C@@H](NC(=O)Cc2ccccc2)C1=O)c1ccccc1`, for which the pIC50 in experiment [1] is 6.52; in experiment [2], 9.00; in experiment [3], 6.34; in experiment [4], 6.74; in experiment [5] it was 8.49.
Regarding `NCCCC[C@@H](C(=O)NCc1ccccc1)N1Cc2[nH]c3ccccc3c2C[C@@H](NC(=O)C(c2ccccc2)c2ccccc2)C1=O`, the pIC50 in experiment [1] is under 6.30; in experiment [2], 7.85; in experiment [3], 6.62; in experiment [4] it was 6.61; in experiment [5], 8.06.
With `CC(=O)N[C@@H]1Cc2c([nH]c3ccccc23)CN([C@@H](CCCCN)C(=O)NCc2ccccc2)C1=O`, the negative logarithm of the IC50 (pIC50) was under 6.00 in experiment [1]; 8.15 in experiment [2]; 6.53 in experiment [3]; 6.60 in experiment [4]; 8.30 in experiment [5].
Regarding `NCCCC[C@@H](C(=O)NCc1ccccc1)N1Cc2[nH]c3ccccc3c2C[C@@H](NC(=O)N2CCN(S(=O)(=O)c3ccccc3)CC2)C1=O`, the negative logarithm of the IC50 (pIC50) in experiment [1] was 6.59; in experiment [2] it was 7.23; in experiment [3], 8.38; in experiment [4] it was 6.43; in experiment [5] it was 8.46.
As to `C[C@@H](NC(=O)[C@H](CCCCN)N1Cc2[nH]c3ccccc3c2C[C@@H](NC(=O)Cc2ccccc2)C1=O)c1ccccc1`, the pIC50 in experiment [1] was 6.39; in experiment [2], 7.85; in experiment [3] it was 6.11; in experiment [4], 6.20; in experiment [5], 7.30.
On to `NCCCC[C@@H](C(=O)NCc1ccccc1)N1Cc2[nH]c3ccccc3c2C[C@@H](NC(=O)N2CCC3(CCc4ccccc43)CC2)C1=O`, for which the pIC50 is 8.04 in experiment [1]; 7.46 in experiment [2]; 8.68 in experiment [3]; 6.42 in experiment [4]; 8.54 in experiment [5].
Taken in the same sequence, the figures for `NCCCC[C@@H](C(=O)NCc1ccccc1)N1Cc2[nH]c3ccccc3c2C[C@@H](NC(=O)c2ccccc2)C1=O` were 6.74, 8.89, 6.99, 7.57 and 8.74.
In the case of `NCCCC[C@@H](C(=O)NCCc1ccccc1)N1Cc2[nH]c3ccccc3c2C[C@@H](NC(=O)Cc2ccccc2)C1=O`, the pIC50 is 7.30 in experiment [1]; 8.62 in experiment [2]; 6.74 in experiment [3]; 7.12 in experiment [4]; 9.22 in experiment [5]. The result in experiment [7] was Active.
Turning to `CC(C)[C@@H]1NC(=O)[C@H](CCCCN)NC(=O)[C@H](Cc2c[nH]c3ccccc23)NC(=O)[C@H](Cc2ccc(O)cc2)NC(=O)[C@H](Cc2ccccc2)NCCNC(=O)CCCN([C@@H](Cc2ccccc2)C(=O)N[C@H](C(N)=O)[C@@H](C)O)C1=O` (H-[N(2-aminoethyl)Phe]YWKV[Phe(Nα-(CH2)3CO)]T-NH2; lactam 1-6), the fold change (FC) in experiment [6] worked out at 24.
As for `NCCCC[C@@H](C(=O)NCc1ccccc1)N1Cc2[nH]c3ccccc3c2C[C@@H](NC(=O)C2CCN(C(=O)c3ccccc3)CC2)C1=O`, the negative logarithm of the IC50 (pIC50) in experiment [1] is 6.92; in experiment [2], 8.16; in experiment [3], 8.68; in experiment [4] it was 7.05; in experiment [5] it was 8.85.
The corresponding values for `NCCCC[C@H](C(=O)NCc1ccccc1)N1Cc2[nH]c3ccccc3c2C[C@@H](NC(=O)Cc2ccccc2)C1=O` are 6.04, 7.25, under 6.00, under 6.00 and 7.60.
Turning to `CC(=O)N[C@@H]1Cc2c([nH]c3ccccc23)CN([C@@H](CCCCN)C(=O)NCCc2ccccc2)C1=O`, the pIC50 in experiment [1] was 6.29; in experiment [2], 8.15; in experiment [3], under 6.00; in experiment [4] it was 6.98; in experiment [5] it was 9.25. The result in experiment [7] was Active. Also, the fold change (FC) in experiment [6] was 10.
In the case of `NCCCC[C@@H](C(=O)NCc1ccccc1)N1Cc2[nH]c3ccccc3c2C[C@@H](NC(=O)CCc2ccccc2)C1=O`, the pIC50 in experiment [1] was 6.82; in experiment [2], 8.09; in experiment [3] it was 8.00; in experiment [4], 7.27; in experiment [5], 8.47.
The corresponding values for `NCCCC[C@@H](C(=O)NCc1cccc2ccccc12)N1Cc2[nH]c3ccccc3c2C[C@@H](NC(=O)Cc2ccccc2)C1=O` are 6.98, 7.77, 6.67, 6.41 and 8.46.
Consider `NCCCC[C@@H](C(=O)NCc1ccccc1)N1Cc2[nH]c3ccccc3c2C[C@@H](NC(=O)c2ccc(Cl)cc2)C1=O`, for which the pIC50 in experiment [1] was 6.79; in experiment [2], 8.64; in experiment [3], 7.66; in experiment [4], 7.42; in experiment [5], 8.43.
With `NCc1cccc(C[C@@H]2O[C@@H](CC(=O)NCc3ccccc3F)C(=O)N(Cc3ccc(-c4ccccc4)cc3)c3ccccc32)c1`, the fold change (FC) in experiment [6] worked out at 200. In addition, the negative logarithm of the IC50 (pIC50) in experiment [5] was 9.52.
